Assays:
[1] = test system: MS2 coat protein; experiment: apparent Kd, MS2 coat protein; higher = weaker binding; RNA-MaP array; conditions: designed as: OFF switch for flavin mononucleotide
How it was run: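 Designed RNAs were transcribed in place on an Illumina sequencing chip from sequenced DNA templates. At room temperature and with or without input ligand, they were incubated with fluorescently labeled MS2 coat protein from 1.5 nM to 3 μM, for 0.8–1.5 h at the lowest and 10–20 min at the highest concentrations. Apparent Kd is the median of the binding-curve fits made per cluster, with designs measured on fewer than 10 clusters excluded.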

[2] = test system: MS2 coat protein; experiment: apparent Kd, MS2 coat protein; higher = weaker binding; RNA-MaP array; FMN 200 µM where present
How it was run: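 Stalled E. coli RNA polymerase transcribed the designs on Illumina sequencing-chip clusters. SNAP-549-labelled MS2 coat protein was titrated from 0.7 or 1.5 nM, doubling to 3 µM, without and then with constant ligand, in 100 mM Tris-HCl pH 7.5, 80 mM KCl, 4 mM MgCl2, BSA, DTT, yeast tRNA and Tween-20. Per-cluster binding curves were fitted to green signal normalised to red-channel RNA signal and control-cluster median Fmax. The apparent Kd is the median of the filtered fits.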

[3] = ligand present: flavin mononucleotide
[4] = designed as: OFF switch for flavin mononucleotide, no ligand
[5] = ligand present: flavin mononucleotide, designed as: OFF switch for flavin mononucleotide
[6] = designed as: ON switch for flavin mononucleotide, no ligand
[7] = ligand present: flavin mononucleotide, designed as: ON switch for flavin mononucleotide

| Sequence | apparent Kd [2, 4] [nM] | apparent Kd [2, 5] [nM] | also measured |
| --- | --- | --- | --- |
| CCAUUGUCAGGAUAUUGUGGUUUAGCGUCGAAAGGGCUUAGCAAGAAGGGACAUGAGGAUCACCCAUGUGUAGU | – | – | apparent Kd ([1]; no ligand): 33.8 nM; apparent Kd [1, 3]: 146 nM |
| UGACUCUCUGUCAGGAUAUAACAAGCUACAGUUUAUUAGAAGGGACAUGAGGAUCACCCAUGUUGAACACCCGA | – | – | apparent Kd ([1]; no ligand): 7.94 nM; apparent Kd [1, 3]: 7.98 nM |
| ACGAAUGUAGGAUAUACCAGUAGGAGAUGGGUAUCAGCACCACAUGAGGAUCACCCAUGUAGAAGGACACGUGA | – | – | apparent Kd ([1]; no ligand): 38.4 nM; apparent Kd [1, 3]: 40.3 nM |
| AAUUAUAUACAGAAGGAGUUAUUUUGAGGAUUACUAGGAUAUGUUCACAUGAGGAUCACCCAUGUCAUAUUGGGAUUUAUUAUU | 19.5 | 26.7 | – |
| GGUGCGUAUGUGAGGAUAUGCUGGUCCUUGGAUCGGCAGAAGGCACAUGAGGAUCACCCAUGUGGUGUCGUACA | 411 | 34.7 | – |
| GGCUCAUUGACAUUAAUGUGCAGACAGGAUAUCCACGGCGGUUCCUACAUGAGGAUCACCCAUGUGGAGAAGGGUCGCUAAUGG | 14.4 | 33 | – |
| GCACUGGAUGUAGGAUAUCAGGACGAUAAGUCCUGAGAAGGACAUGAGGAUCACCCAUGUAAACUCAACCAGUGCUAUAAUAUA | 15.2 | 22.8 | – |
| UAUAAUUAGUAGAAGGACGGAGAGUAAGAAGUCGUAGGAUAUACAAAAGACAUGAGGAUCACCCAUGUGAGUAUGUUGGGAAGG | 7.05 | 7.62 | – |
| GUCAGCUCGUGAGGAUAUACAACACUGCUUCGGCAGUGUAGUAAGAUCACAUGAGGAUCACCCAUGUAGAAGGCACGAGCUGAU | 6.05 | 26.3 | – |
| GGAUCUUGGGUCAGGAUAUGCUGACAGCCAUGUCAGCAGAAGGGACAUGAGGAUCACCCAUGUGCUCGGUUUUG | 10.3 | 18.1 | – |
| UCAUUUCUGUAAGGAUAUAUAAACAUGACGAUACAUGAGGAUCACCCAUGUAUAGAAGGUACAAAUACAUAUAAUGCAAUGUUC | 16.9 | 12.9 | – |
| AAGCGAGGGACAGGAUAUGCGGCGAAACUCGCCGCAGAAGGGUCGACAUGAGGAUCACCCAUGUCCUUACGCUCCAAGUAGUGG | – | – | apparent Kd [2, 6]: 101 nM; apparent Kd [2, 7]: 250 nM |
| GGAGACCUCACAGGAUAUGCUGGACUUUGUCCAGCAGAAGGGUGAAUACAUGAGGAUCACCCAUGUGGUCUCCAAAUAUUUAAU | – | – | apparent Kd [2, 6]: 1170 nM; apparent Kd [2, 7]: 75.3 nM |
| AGUGUCAUCGAGAAGGCCUCAUGACAUGAGGAUCACCCAUGUUAGCAUGGGAGGAUAUCGAUGAUACAGCUACGUUUCGUAGCA | – | – | apparent Kd [2, 6]: 170 nM; apparent Kd [2, 7]: 51.4 nM |
| AACACACAUGAGGAUCACCCAUGUAAAAUUUAGCAAGGAUAUGGGUGCCGUAAUCGGUUACCAGAAGGUGCCUCAC | – | – | apparent Kd [2, 6]: 103 nM; apparent Kd [2, 7]: 59.8 nM |
| GUGUAGAUAGGAUAUGCUUAGAGCUUACGAAAGUAGGCUCUACAUGAGGAUCACCCAUGUAGAAGGGUCUACAC | 31.3 | 19.1 | – |
| GUGGUCAGACAUGAGGAUCACCCAUGUGGAAUAAAUAAGGACAAGGAUAUGGAAUAUAGGAUAUACCAGAAGGUGUGGUUGGUG | – | – | apparent Kd [2, 6]: 70 nM; apparent Kd [2, 7]: 86 nM |
| GCGCAAGCAUGAGGAUAUGUAUUAAAUAAUAAUACAGAAGGCAUGUCAAAUGACAUGAGGAUCACCCAUGUUGGCAAACUGCGC | – | – | apparent Kd [2, 6]: 46.4 nM; apparent Kd [2, 7]: 13 nM |
| AGACAGAUCGAGAAGGGAACAUGAGGAUCACCCAUGUGGAAGACUUGAUGUUCAGGAUAUCGAAAGCCUGAGUUAGAUGAAUUG | 26.5 | 115 | – |
| GGACAUUUACAGAAGGGCAAGUUAGAUAGUGAAUAUUUAGUUCUGACUUGCAGGAUAUGUUGAACAUGAGGAUCACCCAUGUCC | – | – | apparent Kd [2, 6]: 14.4 nM; apparent Kd [2, 7]: 10.6 nM |
| GUCAGCUCGUGAGGAUAUACAACACUGCUUCGGCAGUGUAUUCAGAUCACAUGAGGAUCACCCAUGUAGAAGGCACGAGCUGAU | 12.8 | 206 | – |
| GAUUGACAUGAGGAUCACCCAUGUGAGGAUAUCGGCCGGACCUUGUUAGCUUCCACCGCGAGAAGGCACAUCGG | 19.7 | 21.3 | – |
| GCUCUAUGCUAGAAGGCGUGAAACAUGAGGAUCACCCAUGUCAGAGAUAUGAGGAUAUAGCAUAGAGCAAAAGACGGAAACGUC | – | – | apparent Kd [2, 6]: 13.4 nM; apparent Kd [2, 7]: 5.41 nM |

| Sequence | apparent Kd [2, 4] [nM] | apparent Kd [2, 5] [nM] | also measured |
| --- | --- | --- | --- |
| UCGUGUUAUACAGGAUAUGUUUAGGUUUAUUCAUUCAGUUAUUAAUUUAUGACAGAAGGGUAUACAUGAGGAUCACCCAUGUCA | 761 | 306 | – |
| UGAACAAUGUAGAAGGCCCAUAUUUAUAUAUAGGGAGGAUAUACAUGAGGAUCACCCAUGUAAAGAGCAAGAGGAUUUGACAGA | 10.4 | 22.2 | – |
| UCCUUACUGGUCAGGAUAUACAUUCGCUACUCCUUGUAGAAGGGACAUGAGGAUCACCCAUGUACUUUACAUUC | 17.4 | 18.9 | – |
| CCAGAGGUCACAGGAUAUGACUCGUCCAAUUGGUCAGAAGGGUGAAUCACAUUAUGUAUACAUGAGGAUCACCCAUGUCCUACG | – | – | apparent Kd [2, 6]: 64.4 nM; apparent Kd [2, 7]: 165 nM |
| GGUCCACGAGGAUAUCGAUUAUAGUACAUGAGGAUCACCCAUGUUGUCCAGGUUUCGAUUCGAGAAGGCGUGGGUU | 54.4 | 39 | – |
| CCUAUACAUGAGGAUCACCCAUGUCAGGAUAUAGAAAGCCGCGGAAUAGGCCGCGGCACUAGAAGGGACUGGCU | 27.5 | 40.5 | – |
| UAAAUGUCAGGAUAUUGUUAAUUUAGUUGUUUGUAUUAGUUCGAGAAGGGACAUGAGGAUCACCCAUGUUAAUU | 30.2 | 36 | – |
| AAACACGGACAUGAGGAUCACCCAUGUGGCGAAAGCCUUGGGAGAAGGCCGAUAGCAAAGCUAUCGGAGGAUAUUCAUACCGUG | – | – | apparent Kd [2, 6]: 1200 nM; apparent Kd [2, 7]: 61 nM |
| GUGACGAAUGUAGGAUAUGCUGAGGAAUACUCAGCAGAAGGACAUGAGGAUCACCCAUGUACUAAUAGUGAUAAUAAACGUCAC | 15.6 | 77.6 | – |
| ACAUUAGUAUCACAUGUAUUACAUGAGGAUCACCCAUGUUACUAGGAUAUGUAUUAGAAUUUACAACAGAAGGAGUUAAUUUGU | 7.52 | 7.7 | – |
| AGAAACUACGAGAAGGACAUGUGGAAAAACGCAAACAUGAGGAUCACCCAUGUAGGAUAUCGUAGUUUCAGGAUCGUGAGAUCA | 304 | 367 | – |
| GUGCACACUCGAGGAUAUCGGAGAGGACUCCUUCGAGAAGGCGAUUCGUGCCGUGUUAUUCUGGACAUGAGGAUCACCCAUGUG | – | – | apparent Kd [2, 6]: 126 nM; apparent Kd [2, 7]: 38.2 nM |
| CAAUCACCCUCAUGUACCUGAGGACAUGAGGAUCACCCAUGUAAGGAUAUAGCCAUUAAAUCUAACUAGAAGGUAUAAAUAACC | 1010 | 523 | – |
| GAAUUUUUACAGAAGGUGUUUUACAUGAGGAUCACCCAUGUUUUAUUGUUUAAAUUUGUUAUUUACAAGGAUAUGUUCUAUUCU | – | – | apparent Kd [2, 6]: 26.7 nM; apparent Kd [2, 7]: 19.7 nM |
| UUAUGUAUUGUAGGAUAUCACAAGUUAUGUAUUAUAAUUGUAAUUUUGUAAUGAGAAGGACAUAUACAUGAGGAUCACCCAUGU | 18.9 | 14.9 | – |
| UACGUAUGAGGAUAUACAAACAGAAAAAUCAGACGUAACUGACAUGAGGAUCACCCAUGUAGAAGGCAUAUACA | 27.7 | 18.6 | – |
| ACAAUAGUAUCUCAUGUAUUACAUGAGGAUCACCCAUGUAACUAGGAUAUGUAUUAGAAUUUACAACAGAAGGAGUUAUUAUGU | 9.03 | 17.7 | – |
| GUGGCUAGUGCAGGAUAUUAGUGCGUGUAGUAUUGAGAAGGGCACAUGAGGAUCACCCAUGUGAUCAAUCACUGUUAAGGUCGC | 79.7 | 76.5 | – |
| CGUUCAGAGAACGAUACGAAUGGACAUGAGGAUCACCCAUGUAGAAGGACAGGAGAAUAACGACUGUAGGAUAUACAUUUAGUG | 41.3 | 76 | – |
| CCUUUUGUAUAAGGAUAUGUAACAAGGUGUAGGUUUGUAGGACUUGCGCUUACAGAAGGUAUACAUGAGGAUCACCCAUGUCGA | 29.9 | 157 | – |
| GUGCUUUGGGAGAAGGCCGUAUGCAAAGCAUACGGAGGAUAUUCAUACCGGAAACGGACAUGAGGAUCACCCAUGUGGCACAAA | – | – | apparent Kd [2, 7]: 44.6 nM |
| GCAUGACAAAGUCAUGCAUUACGAACAUGAGGAUCACCCAUGUAGGAUAUGCUACUCAAAGAGUAGCAGAAGGACAUGUGUCUU | 32.7 | 158 | – |
| UUAUUAAGUGUGAGGAUAUGCUGGUCCUUGGAUCAGCAGAAGGCACAUGAGGAUCACCCAUGUACAAUAUAUUA | 38.5 | 251 | – |

— the EternaBench riboswitch data
